Laboratory results: ChEMBL document CHEMBL3352723, “6-(Hetero)Arylpurine nucleotides as inhibitors of the oncogenic target DNPH1: synthesis, structural studies and cytotoxic activities” (Eur J Med Chem, 2014)
The source made the active and inactive calls. The calls are words filed in the database; no cut-off is given here.

Key:
[1] = Cytotoxicity against human HCT15 cells after 72 hrs by MTT assay; settings: HCT-15, 72 h
[2] = Cytotoxicity against human HL60 cells after 72 hrs by MTT assay; settings: HL-60, 72 h
[3] = Cytotoxicity against human HCT15 cells at 10 uM after 72 hrs by MTT assay; settings: HCT-15, 72 h, read-out: INH
[4] = Cytotoxicity against human HCT116 cells at 10 uM after 72 hrs by MTT assay; settings: HCT-116, 72 h, read-out: INH
[5] = Cytotoxicity against human HL60 cells at 10 uM after 72 hrs by MTT assay; settings: HL-60, 72 h, read-out: INH
[6] = Cytotoxicity against human PC3 cells at 10 uM after 72 hrs by MTT assay; settings: PC-3, 72 h, read-out: INH
[7] = test system: MCF7; assay: Cytotoxicity against human MCF7 cells at 10 uM after 72 hrs by MTT assay; settings: MCF7, 72 h, read-out: INH
[8] = Cytotoxicity against human HCT116 cells after 72 hrs by MTT assay; type: functional, cell-based; settings: HCT-116, 72 h
Method in brief: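 Cells grown in RPMI 1640 with L-glutamine, 10% FCS, penicillin/streptomycin and fungizone at 37 °C under 5% CO2. Seeding was 2000 cells/well for HCT116 and HL60 and 600 for HCT15; compounds added after 24 h in DMSO (1% final). Viable cells read at 490 nm with MTS reagent.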

[9] = test system: HCT-15; settings: Homo sapiens, 10 uM
[10] = test system: HCT-116; settings: Homo sapiens, 10 uM
[11] = test system: HL-60; settings: Homo sapiens, 10 uM
[12] = test system: PC-3; settings: Homo sapiens, 10 uM

Row | Structure (SMILES) | IC50 [1] [nM] | IC50 [2] [nM] | inhibition at 10 µM [3] [%] | inhibition at 10 µM [4] [%] | inhibition at 10 µM [5] [%] | inhibition at 10 µM [6] [%] | inhibition at 10 µM [7] [%] | IC50 [8] [nM] | inhibition [9] | inhibition [10] | inhibition [11] | inhibition [12]
1 | O=P(O)(O)OC[C@H]1O[C@@H](n2cnc3c(-c4ccc(Cl)s4)ncnc32)[C@H](O)[C@@H]1O | 1000 | 6500 | > 90 | > 90 | > 90 | > 90 | > 90 | – | – | – | – | –
2 | O=P(O)(O)OC[C@H]1O[C@@H](n2cnc3c(-c4ccoc4)ncnc32)[C@H](O)[C@@H]1O | 1300 | 15400 | > 90 | > 90 | > 90 | > 90 | > 90 | 5500 | – | – | – | –
3 | O=P(O)(O)OC[C@H]1O[C@@H](n2cnc3c(-c4cccc(-c5cccc6c5sc5ccccc56)c4)ncnc32)[C@H](O)[C@@H]1O | – | – | – | – | – | – | > 90 | – | inactive | inactive | inactive | inactive
4 | O=C(O)c1ccc(-c2cccc(-c3ncnc4c3ncn4[C@@H]3O[C@H](COP(=O)(O)O)[C@@H](O)[C@H]3O)c2)cc1 | – | – | – | – | – | – | > 90 | – | inactive | inactive | inactive | inactive
5 | O=P(O)(O)OC[C@H]1O[C@@H](n2cnc3c(-c4ccc(O)cc4)ncnc32)[C@H](O)[C@@H]1O | 300 | 500 | > 90 | > 90 | > 90 | > 90 | > 90 | 4100 | – | – | – | –
6 | O=P(O)(O)OC[C@H]1O[C@@H](n2cnc3c(-c4ccc5cc[nH]c5c4)ncnc32)[C@H](O)[C@@H]1O | 1400 | 500 | > 90 | > 90 | > 90 | > 90 | > 90 | > 80000 | – | – | – | –
7 | O=P(O)(O)OC[C@H]1O[C@@H](n2cnc3c(NCc4ccccc4)ncnc32)[C@H](O)[C@@H]1O | 800 | 5000 | – | – | – | – | – | 7700 | – | – | – | –
8 | O=P(O)(O)OC[C@H]1O[C@@H](n2cnc3c(-c4cccc(Br)c4)ncnc32)[C@H](O)[C@@H]1O | 600 | 3900 | > 90 | > 90 | > 90 | > 90 | > 90 | – | – | – | – | –
9 | O=P(O)(O)OC[C@H]1O[C@@H](n2cnc3c(-c4ccccc4)ncnc32)[C@H](O)[C@@H]1O | 700 | 1700 | > 90 | > 90 | > 90 | > 90 | > 90 | 3200 | – | – | – | –
